Laboratory results: ChEMBL document CHEMBL4342521 (J Med Chem, 2020)
Activity calls are given as the source filed them. The rule behind the calls is not given here.

Tests used:
[1] = target: 72 kDa type IV collagenase (Homo sapiens) (UniProt P08253); assay: Inhibition of MMP-2 (unknown origin) at 10 to 50 uM incubated for 10 to 15 mins and measured after 2 hrs by fluorescence based assay
How it was run: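 MMP-2/MMP-9 in activation buffer with test agent (final 50 and 10 μM), 10–15 min incubation, then fluorogenic substrate added. Incubated 2 h at 37 °C; fluorescence read at 320/405 nm. Kit MMP inhibitor was the positive control.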

K562 = assay: Antiproliferative activity against human K562 cells assessed as reduction in cell viability after 48 hrs by CellTiter-Blue assay; type: functional; conditions: K562, 48 h, read-out: LC50 (the source's name)
How it was run: (§1)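 Cells grown in RPMI1640 with 10% FBS at 37 °C, 5% CO₂. 5,000–10,000 cells/well were pre-incubated overnight, and a time-zero CellTiter-Blue read was taken. Six 10-fold dilutions (top final 10 μM) were applied for 48 h, followed by 0.125 mg/mL CellTiter-Blue for 2–4 h. Resorufin fluorescence was read at ex 560/em 590 nm. […] Triplicates.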

SR = assay: Antiproliferative activity against human SR cells assessed as reduction in cell viability after 48 hrs by CellTiter-Blue assay; type: functional; conditions: read-out: LC50 (the source's name)
How it was run: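 NCI-60 panel lines grown in RPMI1640 with 10% FBS at 37 °C, 5% CO₂. Seeded at 5,000–10,000 cells/well and pre-incubated overnight. Exposed for 48 h to six 10-fold dilutions (top final 10 μM), with a time-zero plate read at dosing. CellTiter-Blue (0.125 mg/mL) for 2–4 h, fluorescence 560/590 nm, triplicate curves.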

NCI-H322M = assay: Antiproliferative activity against human NCI-H322M cells assessed as reduction in cell viability after 48 hrs by CellTiter-Blue assay; type: functional; conditions: read-out: LC50 (the source's name); how it was run: as §1
HCC 2998 = assay: Antiproliferative activity against human HCC2998 cells assessed as reduction in cell viability after 48 hrs by CellTiter-Blue assay; type: functional; conditions: HCC 2998, 48 h, read-out: LC50 (the source's name); how it was run: as §1
HCT-15 = assay: Antiproliferative activity against human HCT15 cells assessed as reduction in cell viability after 48 hrs by CellTiter-Blue assay; type: functional; conditions: HCT-15, 48 h, read-out: LC50 (the source's name); how it was run: as §1
HT-29 = assay: Antiproliferative activity against human HT-29 cells assessed as reduction in cell viability after 48 hrs by CellTiter-Blue assay; type: functional; conditions: HT-29, 48 h, read-out: LC50 (the source's name); how it was run: as §1
KM12 = assay: Antiproliferative activity against human KM12 cells assessed as reduction in cell viability after 48 hrs by CellTiter-Blue assay; type: functional; conditions: KM12, 48 h, read-out: LC50 (the source's name); how it was run: as §1
MDA-MB-435 = assay: Antiproliferative activity against human MDA-MB-435 cells assessed as reduction in cell viability after 48 hrs by CellTiter-Blue assay; type: functional; conditions: MDA-MB-435, 48 h, read-out: LC50 (the source's name); how it was run: as §1
OVCAR-5 = assay: Antiproliferative activity against human OVCAR5 cells assessed as reduction in cell viability after 48 hrs by CellTiter-Blue assay; type: functional; conditions: OVCAR-5, 48 h, read-out: LC50 (the source's name); how it was run: as §1
NCI/ADR-RES = assay: Antiproliferative activity against human NCI/ADR-RES cells assessed as reduction in cell viability after 48 hrs by CellTiter-Blue assay; type: functional; conditions: read-out: LC50 (the source's name); how it was run: as §1
DU-145 = assay: Antiproliferative activity against human DU145 cells assessed as reduction in cell viability after 48 hrs by CellTiter-Blue assay; type: functional; conditions: DU-145, 48 h, read-out: LC50 (the source's name); how it was run: as §1
BT-549 = assay: Antiproliferative activity against human BT549 cells assessed as reduction in cell viability after 48 hrs by CellTiter-Blue assay; type: functional; conditions: BT-549, 48 h, read-out: LC50 (the source's name); how it was run: as §1
MV4-11 [2] = assay: Induction of apoptosis in human MV4-11 cells harboring wild type p53/FLT3-ITD mutant assessed as cleavage of pro-caspase 3 at 50 to 200 nM after 24 hrs by Western blot analysis; type: functional, cell-based
How it was run: (§2)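 Cells (1,500,000 per well) grown 12 h, then drug-treated as specified. Lysed in RIPA buffer, sonicated, centrifuged, protein normalized by BCA. Run on 4–12% Bis-Tris gels in MES, transferred, probed overnight at 4 °C with primary antibodies at 1/1000. Actin served as reference for LC3-II quantitation.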

MV4-11 [3] = assay: Down regulation of FTL3 in human MV4-11 cells harboring wild type p53/FLT3-ITD mutant at 50 to 200 nM after 24 hrs by Western blot analysis; type: functional, cell-based; how it was run: as §2
MV4-11 [4] = assay: Induction of apoptosis in human MV4-11 cells harboring wild type p53/FLT3-ITD mutant assessed as XIAP degradation at 50 to 200 nM after 24 hrs by Western blot analysis; type: functional, cell-based; how it was run: as §2
MV4-11 [5] = assay: Induction of autophagy in human MV4-11 cells harboring wild type p53/FLT3-ITD mutant assessed as LC-3 degradation at 50 to 200 nM after 24 hrs by Western blot analysis; type: functional, cell-based; how it was run: as §2
MV4-11 [6] = assay: Inhibition of p53 degradation in human MV4-11 cells harboring wild type p53/FLT3-ITD mutant at 100 nM after 12 hrs in presence of MDM2 inhibitor RG7388 by Western blot analysis relative to control; type: functional; conditions: MV4-11, 12 h; how it was run: as §2
HL-60 = assay: Upregulation of P21WAF1/Cip1 protein expression in p53 null human HL60 cells harboring wild type FLT3 at 50 to 200 nM after 24 hrs by Western blot analysis; type: functional, cell-based
How it was run: (§3)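 RS4;11 cells were cultured in RPMI-1640 with 10% FBS and HL-60 cells in IMDM with 20% FBS. Cells were plated at 1,500,000 per well, grown 12 h, then drug-treated. Lysis was in RIPA buffer with sonication and centrifugation, and loading was normalized by BCA. Lysates were run on 4–12% Bis-Tris gels in MES buffer and transferred, and membranes were probed overnight at 4 °C with 1/1000 primary antibodies.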

RS4-11 = assay: Upregulation of P21WAF1/Cip1 protein expression in human RS4:11 cells harboring wild type p53/FLT3 at 50 to 200 nM after 24 hrs by Western blot analysis; type: functional, cell-based; how it was run: as §3
MV4-11 [7] = assay: Inhibition of p53 degradation in human MV4-11 cells at 200 nM after 24 hrs in presence of 5 nM bortezomib by Western blot analysis; type: functional, cell-based; how it was run: as §2
[8] = Mutagenecity in Salmonella typhimurium TA100 at 10 uM in presence of S9 liver homogenate after 2 to 3 days by mini-Ames test; type: toxicity; conditions: salmonella enterica subsp. enterica serovar typhimurium, s9, 10 µM
How it was run: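 Compound was tested at a final 10 μM undiluted plus four serial dilutions, with S9 mix and glucose/biotin/trace-histidine exposure solution, for 100 min at 37 °C. Reversion medium was added and cultures dispensed to 96 wells for 2–3 days at 37 °C. Yellow or partial-yellow wells were scored positive; 2-aminoanthracene was the positive control.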

72 kDa type IV collagenase (Homo sapiens), sequence (P08253 110-660 limits assumed): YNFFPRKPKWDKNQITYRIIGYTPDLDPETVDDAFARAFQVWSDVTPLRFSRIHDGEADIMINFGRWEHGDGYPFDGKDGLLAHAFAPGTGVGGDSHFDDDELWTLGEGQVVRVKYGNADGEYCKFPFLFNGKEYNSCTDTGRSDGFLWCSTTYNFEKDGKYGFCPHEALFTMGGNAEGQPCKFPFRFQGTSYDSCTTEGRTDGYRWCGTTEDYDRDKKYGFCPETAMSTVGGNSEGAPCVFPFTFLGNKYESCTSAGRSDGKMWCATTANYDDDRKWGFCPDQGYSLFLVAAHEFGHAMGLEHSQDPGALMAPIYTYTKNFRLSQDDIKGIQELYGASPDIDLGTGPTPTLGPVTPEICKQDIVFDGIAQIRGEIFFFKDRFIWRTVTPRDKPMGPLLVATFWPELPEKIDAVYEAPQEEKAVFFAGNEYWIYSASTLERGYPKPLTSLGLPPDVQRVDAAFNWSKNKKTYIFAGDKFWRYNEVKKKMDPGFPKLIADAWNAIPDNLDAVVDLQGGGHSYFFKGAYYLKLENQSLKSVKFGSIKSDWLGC

## CCCNNC(=O)/C=C/c1ccc(CNCCc2c(C)[nH]c3ccccc23)cc1.O=C(O)C(F)(F)F
[1]
  inhibition: inactive
K562
  CC50: > 10 µM
SR
  CC50: > 10 µM
NCI-H322M
  CC50: > 10 µM
HCC 2998
  CC50: 1.76 µM
HCT-15
  CC50: > 10 µM
HT-29
  CC50: > 10 µM
KM12
  CC50: > 10 µM
MDA-MB-435
  CC50: > 10 µM
OVCAR-5
  CC50: > 10 µM
NCI/ADR-RES
  CC50: > 10 µM
DU-145
  CC50: > 10 µM
BT-549
  CC50: > 10 µM
MV4-11 [2]
  Activity: Active
MV4-11 [3]
  Activity: Active
MV4-11 [4]
  Activity: Active
MV4-11 [5]
  Activity: Active
MV4-11 [6]
  inhibition at 0.1 µM: 100%
HL-60
  Activity: Active
RS4-11
  Activity: Active
MV4-11 [7]
  inhibition: Active
[8]
  Activity: Non-Toxic
